SENP6 block: SENP6 protease inhibition; 330,000 compounds, 1.8% hits; Q9GZR1; inhibition, % at 10 µM; AID 2599; Recombinant SENP6 catalytic domain, aminoluciferin luminescence;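 active = inhibition above about 50% at the single tested dose, limit read from the data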;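 also: plate controls were DMSO wells with enzyme for no effect and DMSO wells lacking enzyme for full effect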
SENP8 block-1: SENP8 protease inhibition; 330,000 compounds, 1.2% hits; Q96LD8; inhibition, % at 10 µM; purified SENP8, Z-RLRGG-aminoluciferin cleavage, luminescence; AID 2540; in the data active = inhibition above about 50%
SENP1 FRET inh: blocks the human SENP1 SUMO protease catalytic domain; recombinant SENP1 catalytic domain, CyPet-SUMO1-YPet FRET cleavage; inhibition, % at 10 µM; Q9P0U3; 360,000 compounds, 0.21% hits;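 active = inhibition at least 30% at 10 µM, raw YFP signal under a set limit, fluorescence ratio 0.5 to 1.5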;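 also: 0% = enzyme with DMSO and 100% = no enzyme wells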
Target sequence (Q9P0U3 419-644 limits assumed): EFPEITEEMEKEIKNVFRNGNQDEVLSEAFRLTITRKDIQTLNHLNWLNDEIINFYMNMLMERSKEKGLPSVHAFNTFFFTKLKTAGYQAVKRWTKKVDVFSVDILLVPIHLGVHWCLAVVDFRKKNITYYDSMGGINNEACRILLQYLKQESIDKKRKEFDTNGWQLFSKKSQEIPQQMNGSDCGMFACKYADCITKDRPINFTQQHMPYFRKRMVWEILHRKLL
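Material: hSENP1 catalytic domain, recombinant; medium: Tris pH 8 with BME, BSA, NP40 and catalase; compound: single concentration of 10 µM compound, 0.5% DMSO final; technique: FRET read of cyan and yellow fluorescence; timing: 50 min enzyme reaction, room temperature, light-protected; reagent: SFCypet-SUMO1-SFYpet substrate at 25 nM; control set: no-enzyme low, enzyme-DMSO high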
SENP7 block: inhibitors of human SENP7 protease; Q9BQF6; recombinant SENP7, Z-RLRGG-aminoluciferin luminescence, 40 min; inhibition, % at 5 µM; 330,000 compounds, 1.5% hits;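 active = inhibition above about 50% at the single test dose, limit read from the data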;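 also: plate controls were DMSO with enzyme for no effect and no enzyme buffer wells for full effect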
UCH37 DUB inh: blocks the human deubiquitinase UCH37 | Q9Y5K5 | purified proteasome/UCH37, Ub-AMC cleavage fluorescence | inhibition, % (no concentration beside the values) | 330,000 compounds, 0.33% hits | AID 588478;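 active = mean inhibition over replicate wells above about 20%, limit read from the data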;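 also: 0% = compound-free wells with enzyme and 100% = wells lacking proteasome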
Target sequence (Q9Y5K5 whole entry, looked up): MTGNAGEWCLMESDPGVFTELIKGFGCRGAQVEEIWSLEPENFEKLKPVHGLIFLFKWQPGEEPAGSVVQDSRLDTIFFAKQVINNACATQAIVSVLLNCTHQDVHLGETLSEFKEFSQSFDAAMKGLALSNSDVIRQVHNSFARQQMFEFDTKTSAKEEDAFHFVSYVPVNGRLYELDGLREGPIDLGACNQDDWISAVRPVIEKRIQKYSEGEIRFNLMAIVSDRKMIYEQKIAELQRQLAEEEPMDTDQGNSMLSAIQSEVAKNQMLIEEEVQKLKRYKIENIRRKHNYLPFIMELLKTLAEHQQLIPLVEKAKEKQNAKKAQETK
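Assay system: Proteasome-bound UCH37. Buffer or medium: pH 7.4 Tris-HCl (50 mM) with ovalbumin, ATP-MgCl2, DTT. Incubation: 30 min preincubation with enzyme, 25 min cleavage at room temperature. Measured by: fluorescence, ex 355 nm, em 460 nm. Read-out basis: percent inhibition. Control set: wells without proteasome as full block, compound-free enzyme plus substrate as uninhibited.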
SENP8 block-2: SENP8 (human) protease inhibition; inhibition, % at 20 µM; 360,000 compounds, 0.64% hits; AID 602440; recombinant SENP8, Nedd8 substrate fluorescence; in the data active = inhibition mostly above about 40%, no sharp cut-off; inactive = mostly below about 27%
SENP8 confirm: human SENP8 inhibition, confirmed; AID 488912; shares compounds with SENP7 block; 6,200 compounds, 40% hits; inhibition, % at 12.5 µM; Recombinant SENP8, Z-RLRGG-aminoluciferin luminescence, 60 min;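 active = mean inhibition across replicates above about 50%, limit read from the data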
SENP6 conf: confirmation of human SENP6 protease inhibitors | inhibition, % at 12.5 µM | recombinant SENP6, Z-RLRGG-aminoluciferin luminescence | shares compounds with SENP7 block | 6,200 compounds, 58% hits
SENP7 conf: confirmation of human SENP7 protease inhibitors | shares compounds with SENP7 block | recombinant SENP7, Z-RLRGG-aminoluciferin luminescence, 40 min | inhibition, % at 12.5 µM | 6,200 compounds, 69% hits | AID 488917
Casp3 SENP sel: selectivity test for SENP inhibitors: human caspase-3 inhibition | shares compounds with SENP7 block | purified caspase-3, Z-DEVD-aminoluciferin luminescence, 60 min | inhibition, % at 12.5 µM | 6,200 compounds, 60% hits;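 active = mean inhibition above about 50%, limit read from the data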;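 also: plate controls were enzyme with DMSO for no effect and wells without caspase-3 for full effect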
Luc interf: counter-screen for SENP inhibitors: luminescence interference; AID 488919; 6,200 compounds, 39% hits; inhibition, % at 12.5 µM; Pre-incubated SENP8/Z-RLRGG-aminoluciferin, luciferase luminescence interference; shares compounds with SENP7 block;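 active = mean inhibition above about 50% when retested at one dose, limit read from the data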;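 also: plate controls were DMSO wells with completed reaction for no effect and substrate without enzyme for full effect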
The depositor's hits bear a star. Most compounds without a hit are left out; they make up all but 2.6% or so of the library.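 The calls were made as follows, unless noted: active = mean inhibition above about 50% in the one-dose retest (limit read from the data); inactive = the rest.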

Cn1c(O)c(N=Nc2nc(-c3ccccc3)cs2)c2ccccc21 was read as SENP6 block 16, SENP8 block-1 4, SENP1 FRET inh 46*, SENP7 block 59*, UCH37 DUB inh 0, SENP8 block-2 30, SENP8 confirm 1, SENP6 conf 4, SENP7 conf -6, Casp3 SENP sel 4 and Luc interf -5.
For Cc1ccc(C=NNC(=S)NCCc2ccccc2)s1 the results were UCH37 DUB inh -49.
`Cc1ccccc1Nc1nnc(SCC2CCCCO2)s1` (centres undefined) gave SENP6 block 90*, SENP8 block-1 77*, SENP1 FRET inh 1, SENP7 block 87*, UCH37 DUB inh 3, SENP8 block-2 8, SENP8 confirm 81*, SENP6 conf 82*, SENP7 conf 97*, Casp3 SENP sel 88* and Luc interf 77*.
`COCCNC(=O)C(=O)NN=C(C)CC(=O)Nc1ccc(Cl)cc1Cl` gave UCH37 DUB inh -3.
CSCC[C@H](NC(=O)OC(C)(C)C)C(=O)NN=Cc1cccc2nccnc12 was read as UCH37 DUB inh 5.
O=C(Nc1ccc2oc(-c3ccccc3F)nc2c1)c1ccccc1F was read as SENP6 block 12, SENP8 block-1 -3, SENP1 FRET inh 0, SENP7 block 3, UCH37 DUB inh -17 and SENP8 block-2 -263.
For CC(=NN1CCN(c2ccccc2)CC1)c1ccco1 the results were UCH37 DUB inh 3.
For Cc1csc2nc(CSc3ccc(Cl)cc3)cn12 the results were SENP6 block 80*, SENP8 block-1 46, SENP1 FRET inh -3, SENP7 block 53*, UCH37 DUB inh 3, SENP8 block-2 11, SENP8 confirm 78*, SENP6 conf 77*, SENP7 conf 92*, Casp3 SENP sel 67* and Luc interf 72*.
COCc1cc(=O)[nH]c(N=C(N)Nc2cccc(Cl)c2)n1 was read as UCH37 DUB inh 4.
Screening O=C(ON=C1CCCc2ccccc21)c1ccc(F)cc1 returned UCH37 DUB inh 1.
O=C(NN=C/C(Br)=C/c1ccccc1)C1CC1 was read as UCH37 DUB inh -3.
Screening Cn1cccc1C(=O)OCc1csc(-c2ccccc2)n1 returned SENP6 block 88*, SENP8 block-1 94*, SENP1 FRET inh -4, SENP7 block 100*, UCH37 DUB inh 0, SENP8 block-2 -8, SENP8 confirm -6, SENP6 conf 98*, SENP7 conf 102*, Casp3 SENP sel 93* and Luc interf 89*.
`O=C(NCCc1ccccc1)c1ccc2c(c1)OCO2` gave SENP6 block 57*, SENP8 block-1 30, SENP1 FRET inh 0, SENP7 block 57*, UCH37 DUB inh 4, SENP8 block-2 16, SENP8 confirm 52*, SENP6 conf 48, SENP7 conf 82*, Casp3 SENP sel 78* and Luc interf 57*.
`Oc1sc(C=Nc2ccccc2)c2ccccc12` gave SENP6 block 28, SENP8 block-1 62*, SENP1 FRET inh -18, SENP7 block 60*, UCH37 DUB inh -13, SENP8 block-2 -252, SENP8 confirm 81*, SENP6 conf 83*, SENP7 conf 96*, Casp3 SENP sel 53* and Luc interf 82*.
Screening O=C(c1cc(-c2cccs2)on1)N1CCc2ccccc2C1 returned SENP6 block 3, SENP8 block-1 -8, SENP1 FRET inh -2, SENP7 block 52*, UCH37 DUB inh 1, SENP8 block-2 14, SENP8 confirm -3, SENP6 conf -3, SENP7 conf 9, Casp3 SENP sel 0 and Luc interf -4.
For O=c1c(-c2ccccc2)c[nH]n1-c1cccc([N+](=O)[O-])c1 the results were SENP6 block 79*, SENP8 block-1 76*, SENP1 FRET inh 1, SENP7 block 68*, UCH37 DUB inh 1, SENP8 block-2 8, SENP8 confirm 73*, SENP6 conf 72*, SENP7 conf 94*, Casp3 SENP sel 90* and Luc interf 74*.
For COc1ccc(-n2ncc3c(N4CCN(c5cccc(C)c5C)CC4)ncnc32)cc1 the results were SENP6 block -2, SENP8 block-1 2, SENP1 FRET inh -6, SENP7 block 4, UCH37 DUB inh 3 and SENP8 block-2 -50.
`CN(C)Cc1nc2ccccc2c(=O)n1Cc1nc(-c2cccc([N+](=O)[O-])c2)cs1` gave SENP6 block 15, SENP8 block-1 1, SENP1 FRET inh 1, SENP7 block 5, UCH37 DUB inh 2 and SENP8 block-2 23.
COc1ccc(/C=C2\SC(=S)N(CCCC(=O)N3CCN(C)CC3)C2=O)cc1 was read as SENP6 block 70*, SENP8 block-1 39, SENP1 FRET inh -22, SENP7 block 28, UCH37 DUB inh 3, SENP8 block-2 13, SENP8 confirm 57*, SENP6 conf 53*, SENP7 conf 76*, Casp3 SENP sel 54* and Luc interf 52*.
C(=NNc1nc2ccccc2s1)c1ccco1 was read as UCH37 DUB inh 4.
`O=c1c(-c2ccc3c(c2)OCCO3)coc2cc(O)cc(O)c12` gave SENP6 block 67*, SENP8 block-1 50*, SENP1 FRET inh -1, SENP7 block 58*, UCH37 DUB inh 6, SENP8 block-2 32, SENP8 confirm 76*, SENP6 conf 73*, SENP7 conf 89*, Casp3 SENP sel 58* and Luc interf 70*.
For N#CC1(c2ccc(NC(=O)c3ccccc3F)cc2)CCCC1 the results were SENP6 block 84*, SENP8 block-1 76*, SENP1 FRET inh 2, SENP7 block 76*, UCH37 DUB inh -3, SENP8 block-2 17, SENP8 confirm 80*, SENP6 conf 77*, SENP7 conf 93*, Casp3 SENP sel 74* and Luc interf 64*.

Screens from PubChem BioAssay.
